The list is not random: actives were taken first. Their share in the collection is about 9.4%.
SKKanGAS inh: S. pyogenes SKKanGAS growth inhibitors in kanamycin, primary screen, streptokinase expression inhibitor project, SKKanGAS strain, BacTiter-Glo luminescence; 6 h; inhibition, % at 7.5 µM; hit rate 1.3% among 300,000; AID 1662, 2009;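 active = mean replicate score, as percent of positive control median, at least 50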;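 note: strain carries kanamycin resistance gene driven by streptokinase promoter and grows in 40 µg/ml kanamycin; loss of luminescence reflects streptokinase promoter inhibition or plain growth inhibition; 0% = median of DMSO wells and 100% = positive control at its reference dose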
T cruzi repl: inhibitors of intracellular T. cruzi growth, primary screen, luminescence, NIH3T3 host cells. T. cruzi beta-gal in NIH3T3, 90 h. inhibition, % (concentration not given with the values). hit rate 1.4% among 300,000;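 active = mean inhibition across valid replicates above about 55%, limit read from the data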;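 note: signal also drops with host cell toxicity which is not excluded here; 0% = plate median of DMSO wells and 100% = zero luminescence signal; higher percent means less beta-gal luminescence so fewer parasites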
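System – NIH/3T3 host cells with β-galactosidase reporter T. cruzi · Doses – single 50 nL compound addition per well in DMSO · Reagent – 5000 T. cruzi trypomastigotes/well · Medium – Low-serum DMEM with 2% FBS · Timing – ≥90 h infection period, 3 h prior cell attachment · Evaluation – parasite load inhibition, % · Technique – GalScreen luminescence, 60 min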
CSC inhib: cancer stem cell viability inhibitors, primary screen, luminescence; cancer stem cell-like cells viability; hit rate 1.1% among 300,000; inhibition, % at 7.5 µM; in the data active = inhibition above about 75%; tested in HMLE shEcad cells
Mdm2-MdmX inh: inhibitors of human Mdm2-MdmX association, primary screen, cell-based, luminescence, split luciferase, SaOS-2, uHTS | inhibition, % at 8 µM | hit rate 3% among 330,000 | SaOS-2 split-luciferase Mdm2/MdmX complementation | Protein Mdm4 (Homo sapiens) + E3 ubiquitin-protein ligase Mdm2 (Homo sapiens), …;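 active = inhibition of at least 50% at 8 µM in the primary screen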
Lmaj promast: Leishmania major promastigote growth inhibition, primary screen | hit rate 9% among 200,000 | inhibition, % at 10 µM | AID 1063, 2008 | Leishmania major promastigotes, resazurin fluorescence viability; in the data active = inhibition above about 50%;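 note: promastigotes grown with compound for 44 hours at 28 °C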
Beta cell apopt: inhibitors of cytokine-induced beta cell apoptosis, primary screen, luminescence; INS-1E cytokine-induced death, ATP luminescence, 48 h; percent of positive-control rescue, neutral wells zero; protection from apoptosis, % (concentration not given with the values); hit rate 0.8% among 300,000; AID 435005, 2010;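 active = Every replicate reaches about 75%, or at least half do and their mean reaches it too, limit read from the data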;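 note: 0% = cytokine-treated negative control wells and 100% = positive control rescue; higher means more ATP so stronger rescue from cytokine killing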
* hit, by the source's call; x = no result given.

SMILES	SKKanGAS inh	T cruzi repl	CSC inhib	Mdm2-MdmX inh	Lmaj promast	Beta cell apopt
COc1cc(CN2CCN(CC3CC3)CC2CCO)cc(OC)c1 (stereo not given)	-4.0	-2.4	18.1	9.0	x	-1.8
CC(=O)c1c(C)[nH]c(C(=O)OCCCCN2C(=O)c3ccccc3C2=O)c1C	-5.2	-7.8	-0.9	29.4	3.9	103.6*
Cc1cc2c(cc1S(=O)(=O)N1CCN(c3cccc(C)c3C)CC1)OCC(=O)N2	7.0	21.1	4.2	23.3	x	-2.8
Cc1ccc(N2CCN(CC(O)COC3CCCCC3)CC2)cc1 (stereo not given)	0.4	11.9	x	11.9	96.9*	-7.1
COCCCn1c(SCC(=O)Nc2ccc(NC(C)=O)cc2)nc2sc3c(c2c1=O)CCC3	1.4	22.3	0.4	22.4	x	-1.1
Cn1c(N2CCOCC2)c(/C=N/OC(=O)c2ccc(F)cc2)c2ccccc21	7.6	64.6*	11.9	49.9	99.5*	64.7
Cc1cccc(/C=C2/Sc3ccc(C(=O)N4CCOCC4)cc3NC2=O)c1	35.7	16.9	24.1	30.8	x	-7.0
Cc1ccnc(NS(=O)(=O)c2ccc(NC(=O)c3ccc([N+](=O)[O-])s3)cc2)n1	2.3	66.9*	27.0	18.2	-4.8	-8.6
CCOc1cccc(/C=N/NC(=S)Nc2cc(S(=O)(=O)N3CCOCC3)ccc2N2CCOCC2)c1O	22.4	14.9	-6.0	48.8	84.6*	x
Cc1cc(C)cc(NS(=O)(=O)c2ccc3[nH]cc(C(=O)NCc4ccco4)c(=O)c3c2)c1	5.2	-0.6	99.1*	33.1	-11.8	25.2
O=C(CCC1CCCN(C(=O)c2ccncc2)C1)NCc1ccc(F)c(F)c1 (stereo not given)	3.9	-3.1	35.5	14.1	0.7	-1.2
FC(F)(F)c1cccc(Nc2nc(N3CCCC3)nc(N3CCCC3)n2)c1	75.5*	16.2	8.6	0.1	27.9	0.7
Brc1cccc(/C=N/Nc2nc(N3CCCCC3)nc(N3CCCCC3)n2)c1	12.1	-4.0	-1.5	-4.7	51.8*	-2.6
Cn1c(=O)c2c(nc(CN3CCc4ccccc4C3)n2Cc2ccccc2F)n(C)c1=O	1.0	11.4	-1.7	49.2	61.2*	-0.4
CC1CN(S(=O)(=O)c2cccc(C(=O)NN3CCN(C)CC3)c2)CC(C)O1 (stereo not given)	-2.4	-11.4	8.7	-44.4	-5.2	-0.9
Fc1ccc2c(c1)c1n[nH]c(=S)nc1n2CCc1ccccc1	4.1	-11.1	x	6.1	x	x
O=C(COc1ccc2ccccc2c1CN1CCOCC1)N1CCc2ccccc21	0.6	24.3	x	18.4	59.7*	10.9
O=C(NC1CCC1)C1CCC(=O)N(Cc2ccccc2F)C1 (stereo not given)	-14.1	16.7	11.6	8.7	x	-0.2
O=C1c2ccccc2C(=O)c2c1ncn2-c1ccccc1	-13.0	-12.0	-7.4	4.1	54.8*	31.2
N#C/C(C(N)=O)=c1/ccc2c(c1)N1C3=C(CCCC3)CC3CCCCC31N=2 (stereo not given)	11.0	35.0	44.3	41.0	73.5*	45.7
Cc1ccc(-n2c(C)cc(C(=O)COc3cccnc3[N+](=O)[O-])c2C)cc1	-3.9	7.7	2.3	43.2	-1.6	7.3
O=C(OCCN1CCOCC1)c1ccccc1	-1.0	-9.8	-7.8	5.4	x	-5.1
CS(=O)(=O)NN1C(=O)c2ccccc2NC1c1cccs1 (stereo not given)	8.2	2.9	-4.1	-12.4	-6.5	-5.3
CCc1ccc(N=CC23c4ccccc4C(c4ccccc42)C2C(=O)N(c4ccc(OC)cc4)C(=O)C23)cc1 (stereo not given)	-10.8	3.6	-9.4	29.6	89.3*	x
CCOc1cc2c(cc1OCC)C(c1ccccc1)N(c1ccccc1)C(=O)C2 (stereo not given)	12.6	0.1	-3.1	30.9	81.0*	-0.3
COc1cc(C(c2c(C)[nH][nH]c2=O)c2c(C)[nH][nH]c2=O)ccc1OCc1ccc([N+](=O)[O-])cc1	-17.6	30.8	6.3	-38.5	98.4*	2.3
N#Cc1cccc(C(c2nnnn2CCc2ccccc2)N2CCN(C3CCCCC3)CC2)c1 (stereo not given)	0.9	48.2	18.6	18.2	81.2*	-6.0
O=C(NC(CC(=O)N1CCN(c2ccc([N+](=O)[O-])cc2)CC1)c1ccccc1)c1ccccc1Cl (stereo not given)	5.9	-19.6	2.4	13.3	83.0*	5.4
